The values below come from ChEMBL document CHEMBL4610084, “Antibacterial and ATP Synthesis Modulating Compounds from Salvia tingitana” (2020).

A word on the MIC: it is the lowest concentration that inhibits growth of the organism.

≈ marks a conversion by molar mass, not a printed value. Some results are limits rather than exact numbers.

The first assay has as its system Enterococcus faecalis. The experiment in a line: Antibacterial activity against Vancomycin resistant Enterococcus faecalis MB51 after 24 hrs by microdilution assay. In kind it is functional. Particulars: MB51, 24 h. In short, it runs like this:
(§1)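 Broth microdilution MIC, run as in an earlier cited report. Strains are clinical isolates identified by standard methods and MALDI-TOF; E. faecalis MB19 and MB51 are Ligurian seawater isolates. Highest concentration tested was 128 μg/mL. MICs are given in μg/mL and μM, with oxacillin and vancomycin as reference antibiotics.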
Background: In broth dilution the organism is exposed to a series of concentrations in liquid medium.
The molecule `COC(=O)[C@]1(C)CCC[C@@]2(C)[C@H]1CC[C@@](C)(O)[C@@H]2CC/C(C)=C/[C@H](O)[C@H]1OC(=O)C=C1C` returned a minimum inhibitory concentration (MIC) of 286 µM (≈ 128 µg/mL).

The subject of a further assay is Enterococcus faecium. The experiment in a line: Antibacterial activity against Enterococcus faecium MB3 after 24 hrs by microdilution assay. In kind it is functional. The conditions noted are these: MB3, 24 h. In short, it runs like this: (§2)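 Broth microdilution MIC against clinical or seawater-isolated strains (identified by standard procedures and MALDI-TOF), with compound solutions and testing as in earlier work. MIC reported in μg/mL and μM.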
For `COC(=O)[C@]1(C)CCC[C@@]2(C)[C@H]1CC[C@@](C)(O)[C@@H]2CC/C(C)=C/[C@H](O)[C@H]1OC(=O)C=C1C`, the MIC came to 143 µM (≈ 64.1 µg/mL).

Another assay has as its system Enterococcus gallinarum. The experiment in a line: Antibacterial activity against Vancomycin resistant Enterococcus gallinarum MB111 after 24 hrs by microdilution assay. In kind it is functional. Particulars: MB111, 24 h. In short, it runs like this: as §1
In turn, `COC(=O)[C@]1(C)CCC[C@@]2(C)[C@H]1CC[C@@](C)(O)[C@@H]2CC/C(C)=C/[C@H](O)[C@H]1OC(=O)C=C1C` had a minimum inhibitory concentration (MIC) of 143 µM (≈ 64.1 µg/mL).

The next assay relates to Staphylococcus capitis. The experiment in a line: Antibacterial activity against Methicillin-resistant Staphylococcus capitis MB71 after 24 hrs by microdilution assay. In kind it is functional. Particulars: MB71, 24 h. An outline of the steps: as §1
For `COC(=O)[C@]1(C)CCC[C@@]2(C)[C@H]1CC[C@@](C)(O)[C@@H]2CC/C(C)=C/[C@H](O)[C@H]1OC(=O)C=C1C`, 286 µM (≈ 128 µg/mL) was the least that counted as inhibitory (MIC).

The next assay concerns Staphylococcus aureus. The experiment in a line: Antibacterial activity against Methicillin-resistant Staphylococcus aureus MB188 after 24 hrs by microdilution assay. In kind it is functional. The conditions noted are these: MB188, 24 h. In short, it runs like this: as §1
`COC(=O)[C@]1(C)CCC[C@@]2(C)[C@H]1CC[C@@](C)(O)[C@@H]2CC/C(C)=C/[C@H](O)[C@H]1OC(=O)C=C1C`: the MIC was greater than 128 µg/mL.

In another assay the test system is Enterococcus avium. The experiment in a line: Antibacterial activity against Enterococcus avium MB119 after 24 hrs by microdilution assay. In kind it is functional. Particulars: MB119, 24 h. In short, it runs like this: as §2
Consider `COC(=O)[C@]1(C)CCC[C@@]2(C)[C@H]1CC[C@@](C)(O)[C@@H]2CC/C(C)=C/[C@H](O)[C@H]1OC(=O)C=C1C`, for which it took 286 µM (≈ 128 µg/mL) to inhibit growth (MIC).

The next assay deals with Staphylococcus hominis. The experiment in a line: Antibacterial activity against Methicillin-resistant Staphylococcus hominis MB124 after 24 hrs by microdilution assay. In kind it is functional. Particulars: MB124, 24 h. In short, it runs like this:
as §1
With `COC(=O)[C@]1(C)CCC[C@@]2(C)[C@H]1CC[C@@](C)(O)[C@@H]2CC/C(C)=C/[C@H](O)[C@H]1OC(=O)C=C1C`, the MIC was found to be 286 µM (≈ 128 µg/mL).

In a further assay the test system is Enterococcus casseliflavus. The experiment in a line: Antibacterial activity against Vancomycin resistant Enterococcus casseliflavus MB159 after 24 hrs by microdilution assay. In kind it is functional. Particulars: MB159, 24 h. In short, it runs like this:
as §1
As to `COC(=O)[C@]1(C)CCC[C@@]2(C)[C@H]1CC[C@@](C)(O)[C@@H]2CC/C(C)=C/[C@H](O)[C@H]1OC(=O)C=C1C`, the lowest concentration to inhibit growth (MIC) was 143 µM (≈ 64.1 µg/mL).

A further assay has as its system Enterococcus faecalis. The experiment in a line: Antibacterial activity against Vancomycin resistant Enterococcus faecalis MB1 after 24 hrs by microdilution assay. In kind it is functional. The conditions noted are these: MB1, 24 h. An outline of the steps:
as §1
Take `COC(=O)[C@]1(C)CCC[C@@]2(C)[C@H]1CC[C@@](C)(O)[C@@H]2CC/C(C)=C/[C@H](O)[C@H]1OC(=O)C=C1C`: it took 143 µM (≈ 64.1 µg/mL) to inhibit growth (MIC).

The test system of a further assay is Staphylococcus haemolyticus. The experiment in a line: Antibacterial activity against Methicillin-resistant Staphylococcus haemolyticus MB115 after 24 hrs by microdilution assay. In kind it is functional. Particulars: MB115, 24 h. An outline of the steps:
as §1
As to `COC(=O)[C@]1(C)CCC[C@@]2(C)[C@H]1CC[C@@](C)(O)[C@@H]2CC/C(C)=C/[C@H](O)[C@H]1OC(=O)C=C1C`, the MIC was greater than 128 µg/mL.

The next assay deals with Enterococcus durans. The experiment in a line: Antibacterial activity against Enterococcus durans MB113 after 24 hrs by microdilution assay. In kind it is functional. The conditions noted are these: MB113, 24 h. In short, it runs like this:
as §2
For the molecule `COC(=O)[C@]1(C)CCC[C@@]2(C)[C@H]1CC[C@@](C)(O)[C@@H]2CC/C(C)=C/[C@H](O)[C@H]1OC(=O)C=C1C`, the MIC was found to be 286 µM (≈ 128 µg/mL).

For a further assay, the system named is Staphylococcus epidermidis. The experiment in a line: Antibacterial activity against Methicillin-resistant Staphylococcus epidermidis MB169 after 24 hrs by microdilution assay. In kind it is functional. Particulars: MB169, 24 h. In short, it runs like this:
as §1
In the case of `COC(=O)[C@]1(C)CCC[C@@]2(C)[C@H]1CC[C@@](C)(O)[C@@H]2CC/C(C)=C/[C@H](O)[C@H]1OC(=O)C=C1C`, the MIC is 286 µM (≈ 128 µg/mL).

For another assay, the system named is Enterococcus faecalis. The experiment in a line: Antibacterial activity against Vancomycin resistant Enterococcus faecalis MB19 after 24 hrs by microdilution assay. In kind it is functional. Particulars: MB19, 24 h. An outline of the steps: as §1
In the case of `COC(=O)[C@]1(C)CCC[C@@]2(C)[C@H]1CC[C@@](C)(O)[C@@H]2CC/C(C)=C/[C@H](O)[C@H]1OC(=O)C=C1C`, the minimal inhibitory concentration (MIC) came to 143 µM (≈ 64.1 µg/mL).

The subject of another assay is Enterococcus faecium. The experiment in a line: Antibacterial activity against Enterococcus faecium MB2 after 24 hrs by microdilution assay. In kind it is functional. Particulars: MB2, 24 h. In short, it runs like this:
as §2
Turning to `COC(=O)[C@]1(C)CCC[C@@]2(C)[C@H]1CC[C@@](C)(O)[C@@H]2CC/C(C)=C/[C@H](O)[C@H]1OC(=O)C=C1C`, the minimal inhibitory concentration (MIC) was found to be 286 µM (≈ 128 µg/mL).

The next assay concerns Staphylococcus epidermidis. The experiment in a line: Antibacterial activity against Methicillin-resistant Staphylococcus epidermidis MB165 after 24 hrs by microdilution assay. Particulars: MB165, 24 h. In kind it is functional. In short, it runs like this: as §1
On to `COC(=O)[C@]1(C)CCC[C@@]2(C)[C@H]1CC[C@@](C)(O)[C@@H]2CC/C(C)=C/[C@H](O)[C@H]1OC(=O)C=C1C`, for which the MIC was greater than 128 µg/mL.

In the next assay the test system is Staphylococcus saprophyticus. The experiment in a line: Antibacterial activity against Staphylococcus saprophyticus MB41 after 24 hrs by microdilution assay. The conditions noted are these: MB41, 24 h. In kind it is functional. In short, it runs like this:
as §2
`COC(=O)[C@]1(C)CCC[C@@]2(C)[C@H]1CC[C@@](C)(O)[C@@H]2CC/C(C)=C/[C@H](O)[C@H]1OC(=O)C=C1C` gave an MIC of 286 µM (≈ 128 µg/mL).

The subject of a further assay is Staphylococcus simulans. The experiment in a line: Antibacterial activity against Staphylococcus simulans MB94 after 24 hrs by microdilution assay. In kind it is functional. The conditions noted are these: MB94, 24 h. An outline of the steps: as §2
In turn, `COC(=O)[C@]1(C)CCC[C@@]2(C)[C@H]1CC[C@@](C)(O)[C@@H]2CC/C(C)=C/[C@H](O)[C@H]1OC(=O)C=C1C` came in with an MIC greater than 128 µg/mL.

A further assay has as its system Enterococcus faecium. The experiment in a line: Antibacterial activity against Enterococcus faecium MB152 after 24 hrs by microdilution assay. Particulars: MB152, 24 h. In kind it is functional. An outline of the steps:
as §2
With `COC(=O)[C@]1(C)CCC[C@@]2(C)[C@H]1CC[C@@](C)(O)[C@@H]2CC/C(C)=C/[C@H](O)[C@H]1OC(=O)C=C1C`, the MIC is 286 µM (≈ 128 µg/mL).

For a further assay, the system named is Staphylococcus warneri. The experiment in a line: Antibacterial activity against Methicillin-resistant Staphylococcus warneri MB74 after 24 hrs by microdilution assay. Particulars: MB74, 24 h. In kind it is functional. An outline of the steps:
as §1
For the molecule `COC(=O)[C@]1(C)CCC[C@@]2(C)[C@H]1CC[C@@](C)(O)[C@@H]2CC/C(C)=C/[C@H](O)[C@H]1OC(=O)C=C1C`, the MIC was determined as 143 µM (≈ 64.1 µg/mL).

In a further assay the test system is Staphylococcus lugdunensis. The experiment in a line: Antibacterial activity against Staphylococcus lugdunensis MB96 after 24 hrs by microdilution assay. In kind it is functional. Particulars: MB96, 24 h. In short, it runs like this: as §2
Regarding `COC(=O)[C@]1(C)CCC[C@@]2(C)[C@H]1CC[C@@](C)(O)[C@@H]2CC/C(C)=C/[C@H](O)[C@H]1OC(=O)C=C1C`, it took 286 µM (≈ 128 µg/mL) to inhibit growth (MIC).

The test system of another assay is Staphylococcus aureus. The experiment in a line: Antibacterial activity against Methicillin-resistant Staphylococcus aureus MB18 after 24 hrs by microdilution assay. In kind it is functional. The conditions noted are these: MB18, 24 h. In short, it runs like this: as §1
`COC(=O)[C@]1(C)CCC[C@@]2(C)[C@H]1CC[C@@](C)(O)[C@@H]2CC/C(C)=C/[C@H](O)[C@H]1OC(=O)C=C1C` had a minimal inhibitory concentration (MIC) of 286 µM (≈ 128 µg/mL).

A further assay has as its system Enterococcus faecalis. The experiment in a line: Antibacterial activity against Enterococcus faecalis MB76 after 24 hrs by microdilution assay. In kind it is functional. Particulars: MB76, 24 h. An outline of the steps: as §1
Take `COC(=O)[C@]1(C)CCC[C@@]2(C)[C@H]1CC[C@@](C)(O)[C@@H]2CC/C(C)=C/[C@H](O)[C@H]1OC(=O)C=C1C`: inhibition of growth (MIC) required 143 µM (≈ 64.1 µg/mL).
